Measurements from ChEMBL document CHEMBL1126627, “Synthesis and anti-HIV evaluation of D4T and D4T 5'-monophosphate prodrugs” (J Med Chem, 1993).
Activity calls are given as the source filed them. The rule behind the calls is not given here.

Assays:
CEM-c113 [1] = assay: Effective concentration that reduces HIV-induced cytopathic effect by 50% was determined by MTT assay.; assay type: functional, cell-based; settings: Homo sapiens
In short: (§1)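 CEM-Cl13 T-lymphoblastoid cells in RPMI 1640 with 5% heat-inactivated FCS at 37 °C, 5% CO2. Wells seeded with 10000 cells and given compound dilutions in triplicate (DMF stock diluted in water, at most 0.1% DMF final). Infected with HIV-1 LAV-Bru cell-free supernatant at 50-250 times the minimal infecting dose, cultured 7 days. MTT viability read at 540 nm. EC50 is the dose giving 50% protection from CPE. SI is IC50/EC50.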

[2] = Selectivity index expressed as ratio of IC50 (CEM-C113) to EC50 from MTT assay; assay type: functional; in short: as §1
CEM-c113 [3] = assay: Antiviral activity measured in lymphocytic cell line (CEM-C113) infected with HIV-1 cell free supernatants; assay type: functional, cell-based; settings: Homo sapiens; in short: as §1
[4] = Half-life estimated in human plasma; assay type: ADME
In short: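 Compounds incubated in human plasma. Breakdown followed by TLC separation, and half-life estimated from this.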

[5] = molecular target: Human immunodeficiency virus type 1 reverse transcriptase (Human immunodeficiency virus 1) (UniProt Q72547); assay: Selectivity index expressed as ratio of IC50 (CEM-C113) to EC50 from RT assay
In short: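 HIV-1 LAV-Bru cell-free supernatant used to infect CEM-Cl13 cells (10000/well, triplicate compound dilutions, 7-day culture). EC50 is 50% reduction of RT activity. SI is the ratio of the mock-infected MTT IC50 to this EC50.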

[6] = Selectivity index expressed as ratio of IC50 (CEM-C113) to EC50 from MTT assay; inactive; assay type: functional; in short: as §1

Row | IC50 (CEM-c113 [3]) [µM] | half-life [4] [h] | Selectivity index [5] | Compound | EC50 (CEM-c113 [1]) [µM] | Selectivity index [2] | Selectivity index [6]
1 | 4 | 4 | 50 | CCCCCCCCCCCCCCCC(=O)OCC1C=CC(n2cc(C)c(=O)[nH]c2=O)O1 (centres undefined) | 0.1 | 40 | –
2 | 17 | 12 | – | CCCCCCCCCCCCCCCCOP(=O)(OCCC#N)OCC1C=CC(n2cc(C)c(=O)[nH]c2=O)O1 (centres undefined) | 4.3 | 4 | –
3 | > 20 | > 24 | – | CCCCCCCCCCCCCCCCOC(=O)OCC1C=CC(n2cc(C)c(=O)[nH]c2=O)O1 (centres undefined) | 0.3 | > 66 | –
4 | 10 | – | 200 | Cc1cn([C@H]2C=C[C@@H](CO)O2)c(=O)[nH]c1=O [STAVUDINE] | 0.08 | 125 | –
5 | 100 | > 24 | 2000 | Cc1cn(C2C=CC(COP(=O)(O)OCC3C=CC(n4cc(C)c(=O)[nH]c4=O)O3)O2)c(=O)[nH]c1=O (centres undefined) | 0.02 | 5000 | –
6 | 17 | 12 | – | Cc1cn(C2C=CC(COP(=O)(OCCC#N)OCC3C=CC(n4cc(C)c(=O)[nH]c4=O)O3)O2)c(=O)[nH]c1=O (centres undefined) | 1 | 17 | –
7 | > 20 | > 24 | – | CCCCCCCCCCCCCCCCNC(=O)OCC1C=CC(n2cc(C)c(=O)[nH]c2=O)O1 (centres undefined) | > 20 | – | inactive
8 | 10 | > 24 | 50 | CCCCCCCCCCCCCCCCOP(=O)(O)OCC1C=CC(n2cc(C)c(=O)[nH]c2=O)O1 (centres undefined) | 0.12 | 83 | –
9 | 20 | – | 2000 | Cc1cn([C@H]2C[C@H](N=[N+]=[N-])[C@@H](CO)O2)c(=O)[nH]c1=O [ZIDOVUDINE] | 0.006 | 3330 | –
